High-throughput results as filed in PubChem BioAssay.
KDM4C inh: blocks human GASC-1 (KDM4C) demethylase activity; Q9H3R0; GST-KDM4C 2-372, H3K9me3 peptide, LANCE TR-FRET; inhibition, % at 12.5 µM; 96,000 tested, 0.15% active; AID 720574;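 active = mean replicate inhibition above about 25%, with at least 55% of replicates also reaching it, limit read from the data, passing the limit was not always enough; inconclusive = only one of those two conditions met; inactive = neither condition met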
Target sequence (Q9H3R0 2-372 limits assumed): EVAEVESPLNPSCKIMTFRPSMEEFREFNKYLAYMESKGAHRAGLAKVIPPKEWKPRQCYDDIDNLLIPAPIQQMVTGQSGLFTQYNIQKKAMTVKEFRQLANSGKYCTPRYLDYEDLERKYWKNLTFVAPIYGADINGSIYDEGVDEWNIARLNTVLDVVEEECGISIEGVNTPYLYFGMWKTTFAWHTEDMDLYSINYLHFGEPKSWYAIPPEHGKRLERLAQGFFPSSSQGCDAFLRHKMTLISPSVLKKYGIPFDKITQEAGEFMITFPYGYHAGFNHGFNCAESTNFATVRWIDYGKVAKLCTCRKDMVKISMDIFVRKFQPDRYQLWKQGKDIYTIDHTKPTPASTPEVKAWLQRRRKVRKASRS
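Material: GST-tagged GASC-1 (JMJD2C) catalytic fragment, aa 2-372 / Quantity: enzyme final amount 10 nM / Medium: HEPES buffer, pH 7.5, plus ascorbate / Doses: one test concentration per compound / Incubation: 30 min reaction, 60 min detection, RT / Measured by: LANCE TR-FRET / Read-out: inhibition from TR-FRET ratio decrease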
IDH1 mut inh: IDH1 R132H (human) inhibition | O75874 | IDH1 R132H reductase, diaphorase/resazurin fluorescence, 60 min | inhibition, % at 10 µM | 70,000 tested, 0.18% active; in the data active = inhibition above about 34%; inconclusive = no clear call, values can overlap the other calls; inactive = below about 11%;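 also: 0% = DMSO and 100% = no enzyme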
Target sequence (O75874 whole entry R132H): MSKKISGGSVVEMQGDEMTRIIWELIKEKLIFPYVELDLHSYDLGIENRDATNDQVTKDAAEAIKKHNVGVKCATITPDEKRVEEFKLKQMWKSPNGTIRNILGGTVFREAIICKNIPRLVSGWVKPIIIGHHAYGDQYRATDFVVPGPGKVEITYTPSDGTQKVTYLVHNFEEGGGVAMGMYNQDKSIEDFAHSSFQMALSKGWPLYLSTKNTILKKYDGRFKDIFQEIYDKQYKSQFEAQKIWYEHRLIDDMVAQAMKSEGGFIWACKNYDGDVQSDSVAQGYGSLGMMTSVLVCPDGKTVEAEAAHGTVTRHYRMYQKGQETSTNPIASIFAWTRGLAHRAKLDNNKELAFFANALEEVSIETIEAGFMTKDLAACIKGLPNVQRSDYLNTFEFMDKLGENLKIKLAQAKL
T cruzi growth-1: T. cruzi proliferation inhibition. 77,000 tested, 5.9% active. AID 624255. T. cruzi beta-gal in NIH3T3, GalScreen luminescence, 90 h. inhibition, % at 8.34 µM;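 active = mean inhibition above about 93%, with at least 55% of replicates each passing it, limit read from the data, passing the limit was not always enough; inconclusive = only one of those two conditions holds; inactive = neither condition holds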
T cruzi growth-2: inhibitors of T. cruzi proliferation. shares compounds with T cruzi growth-1. T. cruzi beta-gal in NIH3T3, GalScreen luminescence, 90 h. inhibition, % at 8.35 µM. 5,600 tested, 72% active;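 active = mean replicate inhibition above about 95% and at least 55% of replicates individually reaching it, limit read from the data; inconclusive = only one of the two criteria is met; inactive = neither criterion is met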
T cruzi growth-3: Trypanosoma cruzi proliferation inhibition; shares compounds with T cruzi growth-1; T. cruzi beta-gal in NIH3T3, GalScreen luminescence, 90 h; inhibition, % at 2.09 µM; 5,600 tested, 21% active;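 active = mean inhibition above about 95%, with at least 55% of replicates also reaching it, limit read from the data; inconclusive = meets just one of the two conditions; inactive = meets neither condition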;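 also: plate controls were neutral control median for no effect and positive control median for full effect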
NIH3T3 tox: NIH/3T3 (mouse) viability loss; cytotoxicity (signal decrease), % at 8.35 µM; NIH/3T3 viability, CellTiter-Glo ATP luminescence, 90 h; shares compounds with T cruzi growth-1; 5,600 tested, 14% active;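 active = mean signal decrease across replicates above about 35% based on untreated-well scatter, with enough replicates individually passing, limit read from the data; inconclusive = no rule stated though some were filed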;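 also: 0% = median of neutral control wells and 100% = median of positive control wells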
3T3 cytotox 2: NIH/3T3 (mouse) viability loss. shares compounds with T cruzi growth-1. NIH/3T3 viability, CellTiter-Glo ATP luminescence, 90 h. inhibition, % at 24.9 µM. 5,600 tested, 56% active;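 active = mean loss of cell viability signal at or above a set limit, and enough replicates individually reaching it; inconclusive = meets only the mean limit or only the replicate share; inactive = meets neither condition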;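 also: 0% = median of neutral control wells and 100% = median of positive control wells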
* marks the source's active call; other numbers are inactive results; ? = inconclusive; nt = no result shown. The entries come from a sample that favours hits as a whole.

SMILES | KDM4C inh | IDH1 mut inh | T cruzi growth-1 | T cruzi growth-2 | T cruzi growth-3 | NIH3T3 tox | 3T3 cytotox 2
OC[C@@H]1[C@@H](c2ccc(-c3ccc(F)cc3)cc2)[C@H]2CN(Cc3ccncc3)CCCCN12 | 3.4 | nt | 76.8 | nt | nt | nt | nt
C[C@@H]1CN([C@H](C)CO)S(=O)(=O)c2ccc(C#CCC3CCCC3)cc2O[C@H]1CN(C)C(=O)CN(C)C | 12.9 | -0.4 | 113.3 | nt | nt | nt | nt
O=C(NC1CCCC1)N1CCCCN2[C@H](CO)[C@@H](c3ccc(-c4cccnc4)cc3)[C@@H]2C1 | -0.9 | nt | 59.3 | nt | nt | nt | nt
CC(C)(C)c1ccc(OCC(O)Cn2cnc3ccccc32)cc1 (stereo unspecified) | nt | 2.1 | nt | nt | nt | nt | nt
N#C[C@H]1[C@H](c2ccc(C3=CCCCC3)cc2)[C@H](CO)N1C(=O)NC1CCCCC1 | 0.3 | nt | 100.6* | 97.3* | 100.9* | 10.3 | 69.1*
O=C(C[C@@H]1CC[C@@H]2[C@H](COC[C@@H](O)CN2Cc2cc(F)ccc2F)O1)N1CCc2ccccc2C1 | 1.6 | nt | 65.1 | nt | nt | nt | nt
CCCN(C)C[C@H]1Oc2cc(C#CC3CCCCC3)ccc2S(=O)(=O)N([C@@H](C)CO)C[C@@H]1C | -1.4 | 0.4 | 57.9 | nt | nt | nt | nt
CC(C)NC(=O)N1CCCCN2[C@H](CO)[C@@H](c3ccc(C#C[C@H](C)O)cc3)[C@@H]2C1 | -0.1 | nt | 106.1* | 46.9 | 24.5 | 11.4 | 24.5
C[C@@H]1CN([C@H](C)CO)S(=O)(=O)c2ccc(-c3ccccc3)cc2O[C@H]1CN(C)C(=O)C1CC1 | 1.7 | nt | 115.8 | nt | nt | nt | nt
C[C@H]1CN([C@@H](C)CO)C(=O)c2c(c3ccccc3n2C)-c2ccccc2CO[C@@H]1CN(C)C(=O)[C@@H](Cc1ccccc1)N(C)C | -0.1 | nt | -8.7 | nt | nt | nt | nt
C[C@H](CO)N1C[C@H](C)[C@H](CN(C)Cc2ccc(F)cc2)Oc2ncc(/C=C/c3ccccc3)cc2C1=O | -0.9 | 0.1 | nt | nt | nt | nt | nt
C[C@H]1CN([C@@H](C)CO)C(=O)Cc2cc(NC(=O)CCCCCC(=O)Nc3ccccc3N)ccc2O[C@H]1CN(C)Cc1ccc2c(c1)OCO2 | 0.7 | 0.1 | ? | 89.3 | 15.9 | -0.5 | 19.2
COc1ccc(NC(=O)N(C)C[C@@H]2OCCCC[C@@H](C)Oc3ccc(NC(=O)Nc4ccc5c(c4)OCO5)cc3C(=O)N([C@H](C)CO)C[C@H]2C)cc1 | -1.8 | -0.9 | 75.5 | nt | nt | nt | nt
COc1ccc(CN(C)C[C@@H]2OCCCC[C@H](C)Oc3ccc(NS(=O)(=O)c4ccc(Cl)cc4)cc3C(=O)N([C@H](C)CO)C[C@H]2C)cc1 | -0.5 | 0.0 | ? | 97.2* | 110.2* | 30.7 | 103.3*
CN(C)CC(=O)N1[C@H](C#N)[C@H](c2ccc(C#CC3CCCCC3)cc2)[C@H]1CO | nt | nt | 92.8 | nt | nt | nt | nt
CN1c2ccc(Br)cc2[C@H]2[C@H](CCN2S(=O)(=O)c2ccccc2F)[C@@H]1CO | 1.1 | nt | 93.3* | 106.6* | 10.8 | 13.7 | 15.3
CCC(=O)N1CC[C@@H]2[C@@H](CO)N(C)c3ccc(-c4ccccc4F)cc3[C@@H]21 | 0.5 | nt | 89.2 | nt | nt | nt | nt
Cc1nn2c(CN(c3ccccc3)S(=O)(=O)c3ccccc3)nnc2c2ccccc12 | nt | -0.8 | nt | nt | nt | nt | nt
CCCN(C)C[C@H]1Oc2cc(-c3ccccc3F)ccc2S(=O)(=O)N([C@H](C)CO)C[C@H]1C | -0.6 | -0.2 | 57.8 | nt | nt | nt | nt
COc1cc(OC)c(NC(=O)CS(=O)(=O)c2ccccc2)cc1Cl | nt | 0.1 | nt | nt | nt | nt | nt
NS(=O)(=O)c1ccc(NC(=O)CC2c3ccccc3Oc3ccccc32)cc1 | nt | 0.1 | nt | nt | nt | nt | nt
CCc1ccc(NC(=O)CSc2nnc(-c3ccc(Br)cc3)o2)cc1 | nt | -0.2 | nt | nt | nt | nt | nt
COc1ccc(S(=O)(=O)N(C)C[C@@H]2Oc3cc(C4=CCCC4)ccc3S(=O)(=O)N([C@@H](C)CO)C[C@H]2C)cc1 | -1.1 | 0.1 | 42.0 | nt | nt | nt | nt
COc1ccc(-n2nc3cc(C)c(NC(=O)COc4ccccc4)cc3n2)cc1 | nt | -0.3 | nt | nt | nt | nt | nt
Cc1cccc(S(=O)(=O)N2C[C@@H](O)COC[C@H]3O[C@@H](CC(=O)Nc4ccc(-c5ccccc5)cc4)CC[C@@H]32)c1 | -0.7 | nt | 112.6* | 100.3* | 94.5 | 7.3 | 78.4*
SMILES | KDM4C inh | IDH1 mut inh | T cruzi growth-1 | T cruzi growth-2 | T cruzi growth-3 | NIH3T3 tox | 3T3 cytotox 2
C[C@@H]1CN([C@@H](C)CO)S(=O)(=O)c2ccc(-c3ccccc3)cc2O[C@H]1CN(C)C(=O)C1CC1 | -0.9 | nt | ? | 78.0 | 29.3 | 38.3* | 58.8*
O=C(C[C@@H]1CC[C@@H]2[C@H](COC[C@@H](O)CN2S(=O)(=O)c2ccccc2)O1)Nc1ccc(-c2ccccc2)cc1 | -2.1 | nt | 103.7* | 117.0* | 71.8 | 17.5 | 19.9
C[C@H]1CCCCO[C@@H](CN(C)C(=O)C2CCCCC2)[C@@H](C)CN([C@@H](C)CO)C(=O)c2cc(NC(=O)Nc3ccc(F)cc3)ccc2O1 | -1.8 | nt | ? | 111.0* | 23.6 | -6.6 | 6.7
CCc1nc2sc3c(c2c2nnc(SCC(=O)Nc4ccccc4)n12)CCC3 | nt | 0.0 | nt | nt | nt | nt | nt
Cc1nn(C)c(C)c1CN(C)C(=O)c1cc2nc(-c3ccc(Cl)cc3)cc(C(F)(F)F)n2n1 | nt | 2.1 | nt | nt | nt | nt | nt
O=C(CCCN1C(=O)c2ccccc2C1=O)Nc1cccc(Cl)c1 | nt | 0.3 | nt | nt | nt | nt | nt
C/C=C/c1ccc2c(c1)O[C@H](CN(C)Cc1cccc(F)c1)[C@@H](C)CN([C@@H](C)CO)S2(=O)=O | -0.9 | -6.4 | nt | nt | nt | nt | nt
COc1ccc(C(CC(=O)O)NC(N)=O)cc1 (stereo unspecified) | nt | 0.3 | nt | nt | nt | nt | nt
Cc1ccnc(SCC(=O)Nc2ccc(Cl)cc2Cl)n1 | nt | -0.7 | nt | nt | nt | nt | nt
NNC(=O)c1cc(COc2c(Cl)cccc2Cl)on1 | nt | -0.6 | nt | nt | nt | nt | nt
COc1c(-c2ccccc2)oc2c(OC)c(O)cc(O)c2c1=O | nt | -0.6 | nt | nt | nt | nt | nt
C[C@H](CO)N1C[C@H](C)[C@H](CN(C)Cc2ccccc2F)Oc2ncc(/C=C/c3ccccc3)cc2C1=O | -2.3 | -1.9 | 95.5* | 107.2* | 77.3 | 17.2 | 60.0*
COc1ccc2c(=O)cc(-c3ccccc3OC)oc2c1 | nt | -6.8 | nt | nt | nt | nt | nt
CC(Oc1ccc(C(C)(C)C)cc1)C(=O)Nc1ncn[nH]1 (stereo unspecified) | nt | -0.1 | nt | nt | nt | nt | nt
O=C(C[C@H]1C[C@H]2c3cc(NC(=O)c4ccc5c(c4)OCO5)ccc3O[C@H]2[C@@H](CO)O1)NCc1ccc(Cl)cc1 | -1.8 | 0.4 | 1.4 | nt | nt | nt | nt
N#C[C@@H]1[C@H](c2ccc(C#Cc3ccccc3F)cc2)[C@@H](CO)N1C(=O)C1CCC1 | -5.1 | nt | ? | 88.6 | 88.9 | 11.1 | 102.2*
